In the library only some 0.72% were active in any assay of this set; here they are far more common.
DTT redox prof = compounds producing H2O2 with reducing agent – biochemical, NIH compound library profiling, artefact control for MLSCN library redox annotation, primary screen; DTT-dependent redox cycling H2O2, phenol red/HRP absorbance; 100% = 100 µM peroxide control, 0% = buffer; activation, % at 10 µM; hit rate 0.03% among 200,000; AID 878, 2007;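 active = activation of at least 50% relative to the plate's high and low controls in the primary single-dose screen; inactive = activation below 50%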;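 also: compound incubated with DTT at 0.8 mM final as the reducing agent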
GSH fluor = compound fluorescence on glutathione beads, profiling panel, artefact control, biophysical, 488/530 nm, flow cytometry | GSH beads flow cytometry, compound fluorescence 488/530 nm; stronger effect = higher value | fluorescence (KMESF) at 10 µM | hit rate 0.25% among 190,000 | AID 1776, 2009; in the data active = fluorescence above about 89;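 also: glutathione beads carrying GST-tagged Bcl family fusion proteins plus one bare bead set; values are compound well signal with DMSO vehicle wells as background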
ABCB1 inh = ABCB1 efflux pump inhibitors, primary screen, cell-based, multiplex, flow cytometry, ABCG2 counter-screen; inhibition, % at 6.6 µM; ATP-dependent translocase ABCB1 (Homo sapiens), P08183; CCRF-Adr cells, JC-1 efflux; hit rate 0.067% among 190,000; in the data active = inhibition above about 40%;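 also: 0% = vehicle and 100% = reference inhibitor; higher value means more JC-1 retained so stronger ABCB1 efflux block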
Avidin bead fluor = green autofluorescence of compounds with avidin beads – biophysical, 488/530 nm, flow cytometry, artefact control, profiling panel; compound fluorescence 488/530 nm; stronger effect = higher value; fluorescence (KMESF) at 10 µM; hit rate 0.38% among 220,000; in the data active = fluorescence above about 47
ABCG2 block = ABCG2 efflux pump inhibitors, primary screen, multiplex with ABCB1, IgMXP3 cells, flow cytometry | hit rate 0.1% among 190,000 | inhibition, % at 6.6 µM | JC-1 efflux | AID 1325, 2008;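 active = inhibition above 80%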;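 also: 0% = DMSO and 100% = nicardipine control wells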
Target sequence (Q9UNQ0 whole entry, looked up): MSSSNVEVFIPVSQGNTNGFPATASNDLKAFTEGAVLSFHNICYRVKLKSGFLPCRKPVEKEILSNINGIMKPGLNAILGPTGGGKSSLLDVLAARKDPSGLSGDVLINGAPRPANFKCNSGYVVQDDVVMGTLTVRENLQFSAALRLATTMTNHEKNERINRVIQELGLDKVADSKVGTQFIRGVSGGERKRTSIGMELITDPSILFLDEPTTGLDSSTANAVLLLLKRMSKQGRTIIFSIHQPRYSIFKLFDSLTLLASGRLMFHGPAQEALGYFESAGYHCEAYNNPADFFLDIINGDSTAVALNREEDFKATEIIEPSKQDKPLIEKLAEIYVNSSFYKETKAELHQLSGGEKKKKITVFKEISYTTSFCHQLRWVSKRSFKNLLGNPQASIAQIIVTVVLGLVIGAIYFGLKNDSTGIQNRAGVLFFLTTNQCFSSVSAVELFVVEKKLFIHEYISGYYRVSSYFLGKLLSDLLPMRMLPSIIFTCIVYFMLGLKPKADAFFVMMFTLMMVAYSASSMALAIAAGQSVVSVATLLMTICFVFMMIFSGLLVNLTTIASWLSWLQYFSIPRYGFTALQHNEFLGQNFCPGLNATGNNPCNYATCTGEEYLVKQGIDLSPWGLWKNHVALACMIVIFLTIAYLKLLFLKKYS
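Test system: IgMXP3 (ABCG2) plus far-red-tagged CCRF-Adr (ABCB1) cells / Amount: 3 million cells/mL in well / Reagent: JC-1 transporter substrate / Timing: 10 min compound exposure, 25 °C / Signal: flow cytometry, 530 nm JC-1 signal / Read-out: percent efflux inhibition, scaled nicardipine 100% to DMSO 0% / Benchmarks: nicardipine as high control, DMSO as low control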
* marks the source's active call; other numbers are inactive results; . = no result shown.

SMILES | DTT redox prof | GSH fluor | ABCB1 inh | Avidin bead fluor | ABCG2 block
CCOC(=O)c1cc(-c2ccc(OC)cc2)nc2c1c(C)nn2CCC#N | 0 | 11 | 2 | 56* | 30
Cc1ccc(-c2nnc(SCC(=O)Nc3cccc(C(=O)N4CCOCC4)c3)n2C)cc1 | 0 | 3 | 1 | 11 | 2
COc1cc(/C=c2\sc3nc(-c4ccncc4)nn3c2=O)ccc1OC(C)=O | -4 | 19 | -1 | 14 | 36
Cc1cccc(NC(=O)CSc2nnc(-c3ccc(S(=O)(=O)N4CCOCC4)cc3)n2C)c1 | 3 | 12 | 0 | 68* | 3
O=C(COc1ccccc1)Nn1c(-c2ccccc2)nc2ccccc2c1=O | 0 | 7 | 0 | 6 | 4
O=C(Nc1cc(C(F)(F)F)ccc1N1CCOCC1)c1ccco1 | -1 | 24 | 0 | 20 | 2
CCN(CC)C(=O)CSc1nc(O)cc(=O)n1CC | 2 | 14 | 1 | 156* | 1
O=C(Nc1ccc(Cl)cc1Cl)C1=Cc2ccccc2OC1 | 0 | 14 | 0 | 9 | 0
COc1cc(-c2c(C#N)c(=O)[nH]c3c2c(C)nn3-c2ccccc2)ccc1O | 3 | 17 | 0 | 48* | 1
Cc1nn(CC(=O)NCC2CCCO2)c(=O)c2ccccc12 (stereo not given) | -1 | 270* | 0 | 9 | 3
COCCNC(=S)NC(=O)CC12CC3CC(CC(C3)C1)C2 | 0 | 23 | 1 | 9 | 2
Cc1nc(SCn2nnc3ccccc3c2=O)nc(C)c1C | -1 | 258* | 1 | 8 | 3
CC(C)CC(NC(=O)c1ccc(Cl)cc1)C(=O)OCC(=O)c1ccc2c(c1)NC(=O)CO2 (stereo not given) | 1 | 239* | 1 | 4 | 5
Cc1ccccc1OCCCCCNCCO | -1 | 57 | 0 | 5 | 1
O=C(COc1ccc(-c2nnco2)cc1)NC1CCCc2ccccc21 (stereo not given) | -1 | 233* | 0 | 4 | 3
CN(C)S(=O)(=O)c1cccc(NC(=S)N2CCc3ccccc32)c1 | -3 | 14 | 1 | 154* | 2
CCCC(=O)Nc1ccc2oc(-c3ccc(OC)c(Br)c3)nc2c1 | 0 | 24 | -1 | 54* | 0
CC(C)Sc1nc2c([nH]c3ccccc32)c(=O)n1C | -1 | 11 | 1 | 57* | 3
O=C(O)C1=C[C@H](c2csc3ccccc23)C[C@H](OCCCCO)O1 | 0 | 18 | 0 | 5 | 1
Cn1ccnc1SCC(=O)Nc1ccc(F)c([N+](=O)[O-])c1 | -1 | 17 | 1 | 7 | 9
CN1CCc2c1nc1ccccc1c2N=C1CCCN1Cc1ccccc1 | 0 | 10 | . | 9 | 5
O=C(CN1CCN(C(=O)C2COc3ccccc3O2)CC1)Nc1ccccc1 (stereo not given) | . | . | . | 4 | .
Cc1nnc(SC(C)C(=O)NCC2CCCO2)n1-c1ccccc1 (stereo not given) | 2 | 42 | 1 | 8 | 4
O=C1c2ccccc2NC(c2ccc3c(c2)OCCO3)N1c1ccc2c(c1)OCCO2 (stereo not given) | 0 | 262* | 1 | 8 | 2
CCOC(=O)CSc1nc2cc(C)ccc2cc1C#N | -3 | 16 | 0 | 9 | 5
SMILES | DTT redox prof | GSH fluor | ABCB1 inh | Avidin bead fluor | ABCG2 block
O=C1CCC(C(=O)OCC(=O)c2ccccc2)N1 (stereo not given) | -1 | 10 | 1 | 8 | 1
CC(C)NC(=O)CCCc1c[nH]c2ccccc12 | 0 | 8 | 0 | 58* | 2
CC(C)N(c1ccccc1)c1ccc(NC(=O)C2CCCO2)cc1 (stereo not given) | 0 | 266* | 1 | 7 | 3
COCc1nnc(NC(C)=O)s1 | -1 | 10 | 2 | 6 | 3
CCOc1ccc(NC(=O)CNC(=O)c2cccs2)cc1 | 0 | 14 | 0 | 11 | 1
CC(C)N(C)NC(=S)Nc1ccccc1 | 0 | 332* | 1 | 7 | 2
CCN(CC)CCCNC(=O)CSc1nc(C)cc(C)n1 | 0 | 17 | 0 | 4 | 0
CCCS(=O)(=O)NCCc1cc2ccc(C)cc2[nH]c1=O | -1 | 88* | 0 | 5 | 1
O=C(CCn1c(=O)sc2ccccc21)NCc1ccco1 | 0 | 120* | 0 | 14 | 0
COc1ccccc1N1CCN(C(=O)CSc2nc(C)c(Cc3ccccc3)c(=O)[nH]2)CC1 | 0 | 15 | 2 | 78* | 17
O=C(c1ccc(CN2CCOCC2)cc1)N1CCC(Cc2ccccc2)CC1 | -1 | 23 | 0 | 91* | 1
N#Cc1ccccc1NC(=O)COC(=O)c1ccc2c(c1)OCCO2 | 0 | 47 | 0 | 10 | 11
COC(=O)c1sc(-c2cccs2)cc1N | . | . | . | 50* | .
COc1cc(C(=O)N2CCN(C(=O)Cc3ccccc3)CC2)cc(OC)c1OC | 2 | 13 | 0 | 8 | 0
CCCCC(=O)Nc1cccc(NC(=O)c2ccc(Br)cc2)c1 | -8 | 14 | 0 | 49* | 4
Cc1ccc2[nH]c3c(c2c1)CC/C(=C/c1ccccc1)C3=O | 0 | 13 | 0 | 194* | 2
Cc1ccc(-c2nc3ccccc3c(=O)n2NC(=O)COc2ccccc2)cc1 | 0 | 231* | 1 | 15 | -6
O=C(CN1C(=O)NC2(CCCCCC2)C1=O)N1CCN(S(=O)(=O)c2ccc(Cl)cc2)CC1 | -9 | 22 | 0 | 49* | 2
Cc1noc(C)c1COC(=O)CCCc1c[nH]c2ccccc12 | -1 | 258* | 0 | 6 | 3
CC1CCCCN1S(=O)(=O)c1cccc(S(=O)(=O)N2CCOCC2)c1 (stereo not given) | . | . | . | 8 | .
OCCC1CN(Cc2cccn2-c2nccs2)CCN1C1CCCCC1 (stereo not given) | -1 | 17 | 1 | 6 | 4
O=C1NCCc2c1[nH]c1ccc([N+](=O)[O-])cc21 | -1 | 13 | 0 | 12 | 20
CCCCC(=O)Nc1cccc(NC(=O)c2cccc(Br)c2)c1 | 0 | 13 | 1 | 8 | 10
O=C(NNC(=O)C1CC2CCC1C2)c1sc2ccccc2c1Cl (stereo not given) | 0 | 17 | 0 | 94* | 4
CCOC(=O)C(C)Sc1nc2c([nH]c3ccccc32)c(=O)n1C (stereo not given) | 0 | 15 | 0 | 7 | 0
COc1ccc2nc(Nc3nc(CSc4nnnn4-c4ccccc4)cc(=O)[nH]3)nc(C)c2c1 | 1 | 33 | 0 | 95* | 16
O=c1c(Cc2ccc(F)cc2)c(O)ccn1CCCn1ccnc1 | 0 | 21 | 1 | 10 | 7
O=C(CSc1nnc(-c2ccncc2)o1)N1CCCC1 | -1 | 58 | 0 | 24 | 1

Assay outcomes: PubChem, several laboratories
